Consider seven molecules from ChEMBL document CHEMBL1158993, “Inhibition of tumor-promoter-enhanced 3H-choline incorporation into cellular phospholipids by phloroglucinol derivatives from Mallotus japonicus” (1991).

Assay [1] in a line: Antitumor promotor activity against mouse C3H10T1/2 cells assessed as inhibition of TPA-enhanced [3H]choline chloride incorporation in to phospholipids at 2 ug/ml after 1 hr. Format: functional. To be noted: C3H 10T1/2.
Assay [2] is described as follows: Antitumor promotor activity against mouse C3H10T1/2 cells assessed as inhibition of TPA-enhanced [3H]choline chloride incorporation in to phospholipids at 10 ug/ml after 1 hr. Format: functional. To be noted: C3H 10T1/2.
Assay [3] can be described thus: Antitumor promotor activity against mouse C3H10T1/2 cells assessed as inhibition of TPA-enhanced [3H]choline chloride incorporation in to phospholipids at 50 ug/ml after 1 hr. Particulars: C3H 10T1/2. The assay is classed as functional.
Another assay deals with KB. In words: Cytotoxicity against human KB cells. Format: functional.
Another assay has as its system PC-13. The assay can be described thus: Cytotoxicity against human PC13 cells. The assay is classed as functional, cell-based.
The next assay relates to B16. In words: Cytotoxicity against mouse B16 cells. Format: functional, cell-based.
The subject of another assay is P388. In words: Cytotoxicity against mouse P388 cells. Format: functional, cell-based.
Assay [4] is described as follows: Antitumor promotor activity against mouse C3H10T1/2 cells assessed as inhibition of TPA-enhanced [3H]choline chloride incorporation in to phospholipids after 1 hr. The assay is classed as functional. Particulars: C3H 10T1/2, read-out: ID50 (the source's name). In short, it runs like this:
(§1)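 Mouse C3H10T1/2 fibroblasts were exposed to test agent for 1 h. Then [methyl-3H]choline chloride (9.25 kBq/culture) was added together with TPA (50 nM), and incubation continued for 4 h. Radioactivity in the phospholipid fraction was measured, and inhibition of the TPA-enhanced incorporation was expressed as %. Test concentrations were 50, 10, 2 or 1.5 µg/ml. Values are means of duplicate experiments.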

Another assay relates to HEp-2. The assay can be described thus: Cytotoxicity against human Hep2 cells. The assay is classed as functional, cell-based.
The next assay concerns C3H 10T1/2. In words: Antitumor promotor activity against mouse C3H10T1/2 cells assessed as inhibition of TPA-enhanced [3H]choline chloride incorporation in to phospholipids at 1.5 ug/ml after 1 hr. Format: functional, cell-based. In short, it runs like this:
as §1

For a further assay, the system named is L5178Y. The assay can be described thus: Cytotoxicity against mouse L5178Y cells. The assay is classed as functional, cell-based.

≈ marks a conversion by molar mass, not a printed value. Calls of active or inactive are those of the source. The rule behind the calls is not given here.

Regarding `COc1c(C)c(O)c(C(C)=O)c(O)c1Cc1c(O)c(C(C)=O)c(O)c2c1OC(C)(C)C(O)C2` (stereo unspecified) [ISOMALLOTOCHROMANOL], the inhibition at 2 µg/mL in assay [1] is 0%. For the same molecule, the inhibition at 10 µg/mL in assay [2] was found to be 95.5%. Also, in [3], the inhibition at 50 µg/mL came to 100%.
For the molecule `C=C(C)C(O)Cc1c(O)c(Cc2c(O)c(C(C)=O)c(O)c(C)c2OC)c(O)c(C(=O)CCC)c1O` (stereo unspecified) [MALLOTOLERIN], the inhibition at 2 µg/mL in [1] came out at 78.8%. In addition, in the assay on KB, the result was Active. Further, the inhibition at 10 µg/mL in [2] is 100%. In addition, in assay [3], the inhibition at 50 µg/mL stood at 100%.
As for `COc1c(C)c(O)c(C(C)=O)c(O)c1Cc1c(O)c(C(C)=O)c(O)c2c1OC(C)(C)C=C2` [ISOMALLOTOCHROMENE], the inhibition at 2 µg/mL in assay [1] amounted to 97.9%. For the same molecule, in the assay on KB, the outcome was Active. The inhibition at 10 µg/mL in assay [2] amounted to 100%. In [3], the inhibition at 50 µg/mL turned out to be 100%.
As for `COc1c(C)c(O)c(C(C)=O)c(O)c1Cc1c(O)c2c(c(C(C)=O)c1O)OC(C)(C)CC2` [MALLOTOCHROMAN], the inhibition at 2 µg/mL in assay [1] amounted to 9.3%. The inhibition at 10 µg/mL in [2] turned out to be 68.7%. Besides, in assay [3], the inhibition at 50 µg/mL amounted to 74.3%.
For `COc1c(C)c(O)c(C(C)=O)c(O)c1Cc1c(O)c2c(c(C(C)=O)c1O)OC(C)(C)C(O)C2` (stereo unspecified) [MALLOTOCHROMANOL] the same measures were 2.9%, 29.2% and 100%.
As to `COc1c(C)c(O)c(C(C)=O)c(O)c1Cc1c(O)c(CC=C(C)C)c(O)c(C(C)=O)c1O` [MALLOTOJAPONIN], the result in the assay with PC-13, in the assay on B16, with P388, in the assay with HEp-2, with C3H 10T1/2 and in the assay with L5178Y was Active. The inhibition at 2 µg/mL in assay [1] turned out to be 85.8%. In [4], the IC50 was found to be 1 µg/mL. For the same molecule, the EC50 in the assay on KB (read-out: ED50 (the source's name)) worked out at 0.58 µg/mL (≈ 1.3 µM). For the same molecule, the inhibition at 10 µg/mL in assay [2] stood at 100%. Further, the inhibition at 50 µg/mL in [3] was 100%.
In the case of `COc1c(C)c(O)c(C(C)=O)c(O)c1Cc1c(O)c2c(c(C(C)=O)c1O)OC(C)(C)C=C2` [MALLOTOCHROMENE], the outcome with KB was Active. In [2], the inhibition at 10 µg/mL amounted to 66.7%. In assay [3], the inhibition at 50 µg/mL came to 100%.
